From ChEMBL document CHEMBL1147263, “New cinnamylphenols from Dalbergia species with cancer chemopreventive activity” (J Nat Prod, 2003)
Blank lines part the entries; values can stand above or below the compound they belong to.

Experiments:
[1] = test system: Raji; assay: Inhibition of 12-O-tetradecanoylphorbol-13-acetate-induced EBV-early antigen activation in human Raji cells assessed as EA induction at 0.32 nmol relative to 12-O-tetradecanoylphorbol-13-acetate; assay type: cell-based; design: scale not given: the % may be the effect or the level left; details: human gammaherpesvirus 4
Outline: (§1)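 Raji cells at 10^6 cells/mL resuspended in RPMI 1640 + 10% FCS containing 4 mM n-butyric acid, 32 pmol TPA (20 ng/mL in DMSO) and test compound in DMSO. Incubated 48 h at 37 °C. EA-positive cells scored blind, ≥500 cells per assay. Reported as % EBV-EA activation ± SD relative to the TPA-only control (100%).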

[2] = test system: Raji; assay: Inhibition of 12-O-tetradecanoylphorbol-13-acetate-induced EBV-early antigen activation in human Raji cells assessed as EA induction at 32 nmol relative to 12-O-tetradecanoylphorbol-13-acetate; assay type: cell-based; design: scale not given: the % may be the effect or the level left; details: human gammaherpesvirus 4; outline: as §1
[3] = Inhibition of 12-O-tetradecanoylphorbol-13-acetate-induced EBV-early antigen activation in human Raji cells assessed per 32 pmol TPA; assay type: cell-based, human gammaherpesvirus 4
Outline: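 IC50 given as the mol ratio of compound to TPA giving 50% inhibition of EBV-EA activation versus the TPA-only control (32 pmol TPA = 100%). Raji cells were kept in RPMI 1640/10% FCS with 4 mM n-butyric acid and DMSO-dissolved compound at 10–1000 mol ratio, 48 h, 37 °C. EA-positive cells were counted blind, ≥500 per assay.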

[4] = Cytotoxicity against human Raji cells assessed as cell viability at 16 nmol after 48 hrs by trypan blue staining method; assay type: cell-based; details: read-out: Activity
Outline: (§2)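 Raji cells grown to 10^6 cells/mL, pelleted and resuspended in RPMI 1640 + 10% FCS with 4 mM n-butyric acid, 32 pmol TPA (20 ng/mL) and test compound in DMSO (mol ratio to TPA 10–1000, i.e. 0.32–32 nmol). Incubated 48 h at 37 °C. Viability then counted on a hemocytometer with Trypan Blue. ≥60% survival required for valid EA readings.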

[5] = test system: Raji; assay: Inhibition of 12-O-tetradecanoylphorbol-13-acetate-induced EBV-early antigen activation in human Raji cells assessed as EA induction at 3.2 nmol relative to 12-O-tetradecanoylphorbol-13-acetate; assay type: cell-based; design: scale not given: the % may be the effect or the level left; details: human gammaherpesvirus 4; outline: as §1
[6] = test system: Raji; assay: Inhibition of 12-O-tetradecanoylphorbol-13-acetate-induced EBV-early antigen activation in human Raji cells assessed as EA induction at 16 nmol relative to 12-O-tetradecanoylphorbol-13-acetate; assay type: cell-based; design: scale not given: the % may be the effect or the level left; details: human gammaherpesvirus 4; outline: as §1
[7] = Cytotoxicity against human Raji cells assessed as cell viability at 3.2 nmol after 48 hrs by trypan blue staining method; assay type: cell-based; details: read-out: Activity; outline: as §2
[8] = Cytotoxicity against human Raji cells assessed as cell viability at 0.32 nmol after 48 hrs by trypan blue staining method; assay type: cell-based; details: read-out: Activity; outline: as §2
[9] = Cytotoxicity against human Raji cells assessed as cell viability at 32 nmol after 48 hrs by trypan blue staining method; assay type: cell-based; details: read-out: Activity; outline: as §2

IC50 [3]: 400 molar ratio
SMILES: CC1=C(/C=C/C(C)=C/C=C/C(C)=C/C=C/C=C(C)/C=C/C=C(C)/C=C/C2=C(C)CCCC2(C)C)C(C)(C)CCC1 [BETA CAROTENE]
Activity [1]: 100%
Activity [2]: 9.1%

IC50 [3]: 213 molar ratio
SMILES: COc1c(O)cccc1/C=C/Cc1ccc(O)c(OC)c1OC [DALBERATIN A]
viability at 48 h, 16 nmol [4]: > 80%
Activity [1]: 85.1%
Activity [5]: 63.6%
Activity [6]: 18.5%
viability at 48 h, 3.2 nmol [7]: > 80%
Activity [2]: 0%
viability at 48 h, 0.32 nmol [8]: > 80%
viability at 48 h, 32 nmol [9]: 60%

IC50 [3]: 303 molar ratio
SMILES: COc1ccc(O)c(/C=C/Cc2ccc(O)c(OC)c2OC)c1 [DALBERATIN B]
viability at 48 h, 16 nmol [4]: > 80%
Activity [1]: 91.7%
Activity [5]: 68.3%
Activity [6]: 31.1%
viability at 48 h, 3.2 nmol [7]: > 80%
Activity [2]: 0%
viability at 48 h, 0.32 nmol [8]: > 80%
viability at 48 h, 32 nmol [9]: 70%

IC50 [3]: 223 molar ratio
SMILES: COc1ccc(C/C=C/c2cccc(O)c2OC)c(OC)c1O [DALBERATIN C]
viability at 48 h, 16 nmol [4]: > 80%
Activity [1]: 86.7%
Activity [5]: 65%
Activity [6]: 20.9%
viability at 48 h, 3.2 nmol [7]: > 80%
Activity [2]: 0%
viability at 48 h, 0.32 nmol [8]: > 80%
viability at 48 h, 32 nmol [9]: 60%

IC50 [3]: 209 molar ratio
SMILES: COc1c(O)cccc1/C=C/Cc1ccc(O)c(O)c1OC [DALBERATIN E]
viability at 48 h, 16 nmol [4]: > 80%
Activity [1]: 82%
Activity [5]: 60.3%
Activity [6]: 16.4%
viability at 48 h, 3.2 nmol [7]: > 80%
Activity [2]: 0%
viability at 48 h, 0.32 nmol [8]: > 80%
viability at 48 h, 32 nmol [9]: 70%
